Laboratory results from ChEMBL document CHEMBL1153784, “Synthesis, characterization, antiamoebic activity and toxicity of novel bisdioxazole derivatives” (Eur J Med Chem, 2009).

What was measured:
[1] = test system: Entamoeba histolytica; assay: Antiamoebic activity against Entamoeba histolytica HM1:IMSS trophozoites after 72 hrs by microdilution method; type: functional, organism-based
Summary of the method: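 Trophozoites grown in Diamond TYIS-33 medium in 96-well plates; amoebae detached by chilling on ice. Compounds from freshly prepared 1 mg/ml DMSO stocks, twofold serial dilutions, DMSO at most 0.016%. Plates gassed with nitrogen 10 min, incubated 37 °C 72 h, washed with 0.9% NaCl, stained, dye released with 0.1 N NaOH, OD 490 nm. IC50 by linear regression of % inhibition vs log dose. Triplicate wells, repeated thrice.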

[2] = Toxicity in rat H9c2 cells after 48 hrs by MTT assay; type: cell-based
Summary of the method: (§1)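 Subconfluent H9c2 cardiac myoblasts exposed to increasing compound concentrations for 48 h at 37 °C in 5% CO2, with an untreated control. Cells washed in PBS, given 5 mg/ml MTT for 45 min at 37 °C. Crystals dissolved in acid isopropanol, absorbance read at 570 nm. Viability = absorbance of treated relative to untreated cells. Run in triplicate.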

[3] = Safety index, ratio of IC50 for rat H9c2 cells to IC50 for Entamoeba histolytica HM1:IMSS trophozoites; type: toxicity, cell-based; conditions: read-out: Ratio IC50
[4] = Toxicity in rat H9c2 cells assessed as cell viability at 12.5 ug/ml after 48 hrs by MTT assay; type: cell-based; conditions: read-out: Activity; summary of the method: as §1

Row | SMILES | IC50 [1] | IC50 at 48 h [2] | selectivity ratio [3] | viability at 48 h, 12.5 ug/ml [4]
1 | COc1ccc(C2ON=C(c3ccc(C4=NOC(c5ccc(OC)c(OC)c5)O4)cc3)O2)cc1OC (stereo not given) | 4.38 µM | – | – | –
2 | CC(C)c1ccc(C2ON=C(c3ccc(C4=NOC(c5ccc(C(C)C)cc5)O4)cc3)O2)cc1 (stereo not given) | 4.65 µM | – | – | –
3 | COc1ccc(C2ON=C(c3ccc(C4=NOC(c5ccc(OC)cc5)O4)cc3)O2)cc1 (stereo not given) | 1.01 µM | > 17 µM | > 16.8 | 89%
4 | O/N=C/c1ccc(/C=N/O)cc1 | 5.73 µM | – | – | –
5 | Clc1cccc(C2ON=C(c3ccc(C4=NOC(c5cccc(Cl)c5)O4)cc3)O2)c1 (stereo not given) | 1.41 µM | 8 µM | 5.67 | 83.5%
6 | Clc1ccc(C2ON=C(c3ccc(C4=NOC(c5ccc(Cl)cc5)O4)cc3)O2)cc1 (stereo not given) | 4.21 µM | – | – | –
7 | Cc1ncc([N+](=O)[O-])n1CCO [METRONIDAZOLE] | – | > 116 µM | > 64.4 | –

The remaining compounds from weak to strong by IC50 [1], led by results:

Row | IC50 [1] | SMILES | IC50 at 48 h [2] | selectivity ratio [3] | viability at 48 h, 12.5 ug/ml [4]
8 | 6.1 µM | Clc1ccc(C2ON=C(c3ccc(C4=NOC(c5ccc(Cl)c(Cl)c5)O4)cc3)O2)cc1Cl (stereo not given) | – | – | –
9 | 3.96 µM | c1ccc(C2ON=C(c3ccc(C4=NOC(c5ccccc5)O4)cc3)O2)cc1 (stereo not given) | – | – | –
10 | 2.78 µM | CCc1ccc(C2ON=C(c3ccc(C4=NOC(c5ccc(CC)cc5)O4)cc3)O2)cc1 (stereo not given) | – | – | –
11 | 1.22 µM | Clc1ccccc1C1ON=C(c2ccc(C3=NOC(c4ccccc4Cl)O3)cc2)O1 (stereo not given) | 34 µM | 27.9 | 96.2%
12 | 1.05 µM | Cc1ccc(C2ON=C(c3ccc(C4=NOC(c5ccc(C)cc5)O4)cc3)O2)cc1 (stereo not given) | 49 µM | 46.7 | 82%
